Data from PubChem BioAssay.
pIC50: −log10 of the molar value. Results filed as inconclusive are left out. The source made the active and inactive calls.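 How the source made its calls, unless noted: active means RAM network inhibition above 8.4% in each of two replicates, 3 SD over the compound average; inconclusive means above 8.4% inhibition in only one replicate; inactive means 8.4% inhibition or less in each replicate.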

Experiments:
[1] = S. cerevisiae growth inhibition in permissive medium (OD615), pilot counter-assay for S. cerevisiae lifespan shortening project, permissive growth control (AID 705;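 active means growth inhibition above 25% in both replicates, a cutoff set 3 SD above the mean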); conditions: OD615, 24 h, at 10 µM, stronger effect = higher value
Method in brief: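 System – S. cerevisiae with engineered DeaD lifespan system · Buffer or medium – SC raffinose/galactose permissive medium · Schedule – cells pre-grown 4 h, then 24 h compound exposure, 30 °C humidified · Technique – culture turbidity as optical density at 615 nm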

[2] = S. cerevisiae growth inhibition in restrictive medium, OD615, pilot screen, restrictive growth control, yeast lifespan reduction project (AID 706;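 active means growth inhibition above a set limit, 3 SD over mean compound inhibition, in both replicates, cut at about 43% in these data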;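 further: modified DeaD lifespan yeast strain shifted to restrictive glucose medium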); conditions: OD615, 48 h, at 10 µM, stronger effect = higher value
Method in brief: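 Material: engineered S. cerevisiae DeaD strain / Medium: glucose-based CSMM-D restrictive medium / Compound: single dose of 10 µM compound final, 0.25% DMSO / Timing: 4 h pre-incubation, 48 h exposure at 30 °C / Technique: OD615 absorbance reading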

[3] = doxorubicin toxicity protection in MRP-1 cells – H69AR cells, CellTiter-Glo, duplicate, MRP-1 activator project, pilot screen (AID 807;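 active means viability increase at or above a cutoff of the median across tested compounds plus 3 SD, cut at about 8.5% in these data, passing the limit was not always enough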;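 further: compound pretreatment 18-22 h then 72 h combined with doxorubicin; 0% = doxorubicin alone and 100% = vehicle without doxorubicin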); conditions: H69AR viability with doxorubicin, CellTiter-Glo luminescence; at 10 µM; stronger effect = higher value
[4] = viability of HCT116 without oncogenic beta-catenin – human colon tumor cells, pilot screen (AID 823;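 active means cell viability at or below a set limit in both duplicate runs, the limit being the all-compound median minus 4 SD, cut at about 23% in these data, passing the limit was not always enough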;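 further: 0% = wells killed by 20 µM Hyamine and 100% = untreated DMSO cell wells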); conditions: HCT116 beta-catenin knockout viability, CellTiter-Glo, 60 h; at 10 µM; stronger effect = lower value
[5] = viability of PTEN-null HCT116 cells – cell-based, HCT116 clonal line, CellTiter-Glo, pilot screen (AID 824;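 active means viability at or below 27.92% in each of two runs, the all-compound median minus 4 SD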;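 further: 0% = 20 µM Hyamine control and 100% = vehicle cell control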); conditions: HCT116 PTEN-deleted viability, 60 h, at 10 µM, stronger effect = lower value
[6] = RAM pathway blockade in budding yeast – dse1pr::URA3 reporter, 5-FOA selection, pilot screen (AID 869;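 active means inhibition over a set limit, the all-compound mean plus 3 SD, in both replicate runs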;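 further: 0% = DMSO wells with no growth and 100% = 10 µM 1-NA-PP1 with full growth; RAM network block rescues cells from 5-FOA so hits raise OD615 growth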); conditions: S. cerevisiae dse1pr::URA3 5-FOA growth, OD615, 2 d, at 10 µM, stronger effect = higher value
[7] = RAM signaling pathway blockade in yeast – S. cerevisiae, Pdr1DBD-CYC8 efflux-inhibited sensitized strain, primary screen (AID 1298);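 further: 0% = DMSO untreated cells without growth and 100% = 10 µM 1-NA-PP1 full growth; higher means more yeast growth rescued from 5-FOA killing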; conditions: S. cerevisiae cbk1-as DSE1-URA3 strain, 5-FOA growth OD615, 2 d; at 50 µM; stronger effect = higher value
[8] = Coupled enzyme confirmation of inhibitors against recombinant Mtb PanC (AID 375; call rule not given here); conditions: coupled enzyme assay; measured here: coupling enzymes IC50 repeat trials unless noted
[9] = biological target: Pantothenate synthetase (Mycobacterium tuberculosis (strain ATCC 25618 / H37Rv)) (UniProt P9WIL5); assay: as above; conditions: coupled enzyme assay; at 10 µM, stronger effect = higher value
Pantothenate synthetase (Mycobacterium tuberculosis (strain ATCC 25618 / H37Rv)), sequence (P9WIL5 whole entry, looked up): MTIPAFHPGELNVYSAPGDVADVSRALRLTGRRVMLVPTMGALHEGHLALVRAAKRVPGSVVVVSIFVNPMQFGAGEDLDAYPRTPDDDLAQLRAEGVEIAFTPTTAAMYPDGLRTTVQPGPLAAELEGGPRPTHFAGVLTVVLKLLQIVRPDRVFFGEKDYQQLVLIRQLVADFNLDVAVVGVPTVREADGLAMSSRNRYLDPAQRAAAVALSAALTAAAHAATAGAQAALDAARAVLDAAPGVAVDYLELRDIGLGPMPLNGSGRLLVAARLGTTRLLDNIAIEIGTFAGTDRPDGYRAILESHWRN

Compound	growth inhibition [1]	growth inhibition [2]	viability increase [3]	viability [4]	viability [5]	inhibition [6]	RAM network inhibition [7]	pIC50 [8]	outcome [9]
O=c1c2ccccc2nc(-c2cccs2)n1-c1cnccn1	-10.5% (inactive)	-2.03% (inactive)	-1.4% (inactive)	99.7% (inactive)	96.3% (inactive)	2.33% (inactive)	2.35% (inactive)	–	–
Cn1cc(C(=O)c2ccccc2)c2ccccc21	-1.98% (inactive)	0.835% (inactive)	-1.92% (inactive)	80.8% (inactive)	87.1% (inactive)	0.46% (inactive)	-3.38% (inactive)	–	–
Nc1ccc(S(=O)(=O)N2CCCCC2c2cccnc2)cc1 (centres undefined)	-3.15% (inactive)	0.935% (inactive)	-0.96% (inactive)	103% (inactive)	104% (inactive)	0.625% (inactive)	-0.2% (inactive)	–	–
Clc1cccc(CN2CCCCC2c2cccnc2)c1 (centres undefined)	-8.37% (inactive)	-2.08% (inactive)	0.65% (inactive)	81.9% (inactive)	85.3% (inactive)	1.16% (inactive)	-0.74% (inactive)	–	–
O=c1cccc2n1CC1CC2CN(C(c2cccc(F)c2)c2sc3ncnn3c2O)C1 (centres undefined)	-2.99% (inactive)	-4.42% (inactive)	-0.98% (inactive)	105% (inactive)	111% (inactive)	2.02% (inactive)	-0.21% (inactive)	–	–
Cc1cc(OCC(=O)NC2CCS(=O)(=O)C2)c2c3c(c(=O)oc2c1)CCC3 (centres undefined)	-13.3% (inactive)	-15.4% (inactive)	-5.3% (inactive)	87.2% (inactive)	–	1.55% (inactive)	2.75% (inactive)	–	–
Cn1c(O)c(C(=NCCN2CCCCC2)c2ccccc2Cl)c(=O)n(C)c1=O	-15% (inactive)	-13.6% (inactive)	-0.81% (inactive)	87.3% (inactive)	93.8% (inactive)	-0.185% (inactive)	0.48% (inactive)	–	–
CC(=O)Nc1ccc(OC(=O)N(C)c2ccccc2)cc1	1.69% (inactive)	-3.19% (inactive)	0.24% (inactive)	105% (inactive)	100% (inactive)	3.04% (inactive)	3.59% (inactive)	–	–
CCOC(=O)c1cncn1C(C)c1ccccc1 (centres undefined)	-15.6% (inactive)	1.2% (inactive)	-2.02% (inactive)	102% (inactive)	–	0.145% (inactive)	3.01% (inactive)	–	–
COc1ccc2[nH]c(C)c(CCN3CCC(=O)C(C)C3C)c2c1 (centres undefined)	-4.37% (inactive)	-10.2% (inactive)	-2.73% (inactive)	87.1% (inactive)	93.1% (inactive)	0.27% (inactive)	3.24% (inactive)	–	–
COC(=O)C(O)(c1ccc(N(C)S(=O)(=O)c2ccccc2)cc1)C(F)(F)F (centres undefined)	-3.52% (inactive)	2.86% (inactive)	1.65% (inactive)	98.8% (inactive)	108% (inactive)	1.2% (inactive)	0.9% (inactive)	–	–
COc1ccc(CC2C(=O)NC(=O)N(c3ccccc3)C2=O)c(OC)c1 (centres undefined)	-13.5% (inactive)	0.545% (inactive)	-1.2% (inactive)	89.6% (inactive)	96.9% (inactive)	-0.495% (inactive)	0.67% (inactive)	–	–
Cc1nc2ccc(Cl)cn2c1P(=S)(N1CCOCC1)N1CCOCC1	-10.4% (inactive)	4.46% (inactive)	-2.81% (inactive)	99.8% (inactive)	–	0.175% (inactive)	5.03% (inactive)	–	–
Cc1ccccc1Cn1nc(C)c(NC(=O)c2noc3c2CC(C(C)(C)C)CC3)c1C (centres undefined)	–	–	–	–	–	–	–	< 4.00	inactive
CCCOc1ccccc1C1SCC(=O)Nc2c1c(=O)[nH]n2C(C)CCC (centres undefined)	-9.65% (inactive)	-5.25% (inactive)	1.02% (inactive)	94% (inactive)	–	1.6% (inactive)	1.25% (inactive)	–	–
COc1cc(C2SCC(=O)Nc3c2c(=O)[nH]n3C2CCCCCC2)cc(OC)c1OC (centres undefined)	-22.7% (inactive)	-4.26% (inactive)	-2.62% (inactive)	92.6% (inactive)	–	2.39% (inactive)	2.76% (inactive)	–	–
c1ccc2c(CN3CCCCCCC3)c[nH]c2c1	-9.45% (inactive)	0.115% (inactive)	-6.65% (inactive)	62.3% (inactive)	67.8% (inactive)	0.485% (inactive)	5.27% (inactive)	–	–
Cc1ccc2cccc(OC(=O)N(C)c3ccccc3)c2n1	-4.06% (inactive)	-4.96% (inactive)	-0.64% (inactive)	95.5% (inactive)	87.5% (inactive)	1.67% (inactive)	1.8% (inactive)	–	–
COc1cc(CC2C(=O)N(C)C(=O)N(C)C2=O)ccc1OCc1ccccc1	-12.6% (inactive)	-5.52% (inactive)	0.67% (inactive)	96.9% (inactive)	95.8% (inactive)	0.87% (inactive)	5.72% (inactive)	–	–

Compound	growth inhibition [1]	growth inhibition [2]	viability increase [3]	viability [4]	viability [5]	inhibition [6]	RAM network inhibition [7]	pIC50 [8]	outcome [9]
O=C(CN1CC(c2ccccc2)CC1=O)Nc1cccc(F)c1 (centres undefined)	-10.1% (inactive)	-5.42% (inactive)	-4.37% (inactive)	98.3% (inactive)	96.5% (inactive)	1.39% (inactive)	4.67% (inactive)	–	–
O=C(Cc1ccccc1)Oc1cccc(N2C(=O)CCC2=O)c1	-15.7% (inactive)	-12.2% (inactive)	-0.69% (inactive)	101% (inactive)	94.8% (inactive)	1.23% (inactive)	3.42% (inactive)	–	–
FC(F)(F)/C(=N\P(=S)(N1CCOCC1)N1CCOCC1)N1CCOCC1	6.63% (inactive)	-10.3% (inactive)	-1.97% (inactive)	94.9% (inactive)	–	1.79% (inactive)	5.4% (inactive)	–	–
CCCCCCn1c(=O)c(C(=O)Nc2ccncc2)c(O)c2ccccc21	93.5% (active)	97.4% (active)	-7.48% (inactive)	–	–	-0.885% [strain carries analog-sensitive mutant Cbk1 kinase] (inactive)	-1.58% (inactive)	–	–
Cn1c(O)c(C=NCCOc2ccc(Cl)cc2)c(=O)n(C)c1=O	4% (inactive)	0.245% (inactive)	2.29% (inactive)	93.2% (inactive)	93.7% (inactive)	1.06% (inactive)	4.1% (inactive)	–	–
Cc1cccnc1-n1c(-c2ccco2)nc2ccccc2c1=O	-5.46% (inactive)	-8.26% (inactive)	-0.56% (inactive)	100% (inactive)	101% (inactive)	0.59% (inactive)	-0.22% (inactive)	–	–
COc1cccc(N2C(=O)CC(=O)NC2=O)c1	-5.82% (inactive)	-6.37% (inactive)	-0.55% (inactive)	–	108% (inactive)	1.5% (inactive)	1.99% (inactive)	–	–
CC1(C)CC(n2[nH]c(=O)c3c2NC(=O)CSC3c2ccc(F)cc2)CCO1 (centres undefined)	-12.3% (inactive)	-25.8% (inactive)	-2.67% (inactive)	95.8% (inactive)	–	-0.28% (inactive)	4.89% (inactive)	–	–
O=C(Cc1ccc(Br)cc1)N1CCN(Cc2ccccc2)CC1	-2.42% (inactive)	-2.88% (inactive)	-1.69% (inactive)	–	72.7% (inactive)	1.23% (inactive)	5.41% (inactive)	–	–
CN1CCN(CCC(C#N)(c2ccccc2)c2ccccc2)CC1	-19.9% (inactive)	-7.5% (inactive)	-2.94% (inactive)	87% (inactive)	–	1.81% (inactive)	0.63% (inactive)	–	–
CCCCP(=O)(O)c1ccccc1	-5.46% (inactive)	-11.7% (inactive)	-0.51% (inactive)	101% (inactive)	95.4% (inactive)	1.03% (inactive)	3.03% (inactive)	–	–
Cc1ccnc(-n2c(C)nc3ccccc3c2=O)c1	-1.76% (inactive)	-3.79% (inactive)	-2.48% (inactive)	90.8% (inactive)	90.7% (inactive)	0.27% (inactive)	-0.81% (inactive)	–	–
CN1CCN(c2ccc(NC(=O)C(C)(C)C)cc2)CC1	-17.9% (inactive)	6% (inactive)	-1.56% (inactive)	94.8% (inactive)	–	1.54% (inactive)	5.29% (inactive)	–	–
CCc1sc(C(=O)N2CCC3(CC2)OCCO3)cc1Br	-7.48% (inactive)	-12.2% (inactive)	-2% (inactive)	–	100% (inactive)	0.935% (inactive)	1.59% (inactive)	–	–
COc1cc2c(cc1OC)C(C(=O)N1CCC3(CC1)OCCO3)C(c1ccccc1F)N(C)C2=O (centres undefined)	-3.76% (inactive)	12% (inactive)	-3.17% (inactive)	–	84.3% (inactive)	1.23% (inactive)	0.57% (inactive)	–	–
OC12Oc3ccccc3C=C1N1CCC2CC1 (centres undefined)	1.47% (inactive)	-1.35% (inactive)	0.26% (inactive)	99.1% (inactive)	96.8% (inactive)	1.48% (inactive)	0.26% (inactive)	–	–
Cc1nn(C2CCOC(C)(C)C2)c2c1C(c1ccc3c(c1)OCO3)SCC(=O)N2 (centres undefined)	7.63% (inactive)	14.5% (inactive)	-0.34% (inactive)	97% (inactive)	–	0.985% (inactive)	1.2% (inactive)	–	–
COCCOC(=O)C1=C(N)OC(C)=C(C(=O)OC)C12C(=O)Nc1ccccc12 (centres undefined)	-5.22% (inactive)	-5.97% (inactive)	-4.28% (inactive)	–	93% (inactive)	2.54% (inactive)	3.95% (inactive)	–	–
C[C@H]1CCC[C@@H](O)CCC/C=C/c2cc(O)cc(O)c2C(=O)O1	-5.6% (inactive)	-3.65% (inactive)	-7.59% (inactive)	46.9% (inactive)	44.9% (inactive)	0.64% (inactive)	1.97% (inactive)	–	–
